≈ marks a conversion by molar mass, not a printed value. Calls of active or inactive are those of the source. The rule behind the calls is not given here.
Experiments:
Staphylococcus aureus [1] = experiment: Antibacterial activity against methicillin-resistant Staphylococcus aureus H 5996/08 after 24 to 48 hrs by broth microdilution method; format: functional, organism-based
In short: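 Strains were subcultured on Mueller-Hinton agar at 35 °C, and the inoculum was suspended in 0.85% saline to 0.5 McFarland (1.5×10^8 CFU/mL). Microdilution was done in Mueller-Hinton broth, pH 7.0, with final DMSO at most 1% (v/v). MIC, set at 95% growth inhibition versus control, was read after 24 and 48 h of static incubation at 35 °C.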

Pichia kudriavzevii [2] = experiment: Antifungal activity against Candida krusei E28 after 48 hrs by broth microdilution method; format: functional; conditions: E28, 48 h
In short: (§1)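 Broth microdilution. Compounds in DMSO were diluted twofold in RPMI 1640 with glutamine, buffered to pH 7.0 with MOPS. Final DMSO was at most 2.5% (v/v). Plates were incubated statically, in the dark and humid, at 35 °C and read at 24 and 48 h.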

Pseudomonas aeruginosa = experiment: Antibacterial activity against Pseudomonas aeruginosa CCM 1961 after 24 to 48 hrs by broth microdilution method; format: functional, organism-based
In short: (§2)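 Strains subcultured on Mueller-Hinton agar at 35 °C and passaged onto MHA before testing. Inoculum suspended in sterile 0.85% saline and adjusted to 0.5 McFarland (1.5×10^8 CFU/mL). Compounds in DMSO (final ≤1% v/v) in Mueller-Hinton broth at pH 7.0, with medium and DMSO-alone controls. Static incubation at 35 °C; MIC taken as 95% growth inhibition versus control at 24 and 48 h.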

Mycobacterium avium [3] = experiment: Antimycobacterial activity against Mycobacterium avium CNCTC My 152/73 after 14 days by microdilution method; format: functional; conditions: CNCTC My 152/73, 336 h
In short: (§3)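 Compounds in DMSO were diluted in Šula's semisynthetic medium, pH 5.5, to final 200–3.125 μg/mL, with DMSO at most 1% (v/v). Mycobacteria were added as a suspension in isotonic saline and grown at 37 °C. MIC was read visually after 14 days as the lowest concentration inhibiting growth.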

Candida albicans [4] = experiment: Antifungal activity against Candida albicans ATCC 44859 after 48 hrs by broth microdilution method; format: functional; conditions: ATCC 44859, 48 h; in short: as §1
Escherichia coli = experiment: Antibacterial activity against Escherichia coli CCM 4517 after 24 to 48 hrs by broth microdilution method; format: functional, organism-based; in short: as §2
Staphylococcus aureus [5] = experiment: Antibacterial activity against Staphylococcus aureus CCM 4516/08 after 24 to 48 hrs by broth microdilution method; format: functional, organism-based; in short: as §2
Lichtheimia corymbifera [6] = experiment: Antifungal activity against Absidia corymbifera 272 after 24 hrs by broth microdilution method; format: functional; conditions: Lichtheimia corymbifera, 272, 24 h; in short: as §1
Mycobacterium avium [7] = experiment: Antimycobacterial activity against Mycobacterium avium CNCTC My 80/72 after 14 days by microdilution method; format: functional; conditions: CNCTC My 80/72, 336 h; in short: as §3
[8] = test system: Trichophyton mentagrophytes; experiment: Antifungal activity against Trichophyton mentagrophytes 445 after 72 hrs by broth microdilution method; format: functional; conditions: Trichophyton mentagrophytes, 445, 72 h
In short: (§4)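 Trichophyton mentagrophytes was tested by twofold broth microdilution in MOPS-buffered RPMI 1640 with glutamine, pH 7.0, with final DMSO at most 2.5% (v/v). Incubation was static, dark and humid at 35 °C, and plates were read at 72 and 120 h.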

Pichia kudriavzevii [9] = experiment: Antifungal activity against Candida krusei E28 after 24 hrs by broth microdilution method; format: functional; conditions: E28, 24 h; in short: as §1
Candida albicans [10] = experiment: Antifungal activity against Candida albicans ATCC 44859 after 24 hrs by broth microdilution method; format: functional; conditions: ATCC 44859, 24 h; in short: as §1
Candida tropicalis [11] = experiment: Antifungal activity against Candida tropicalis 156 after 24 hrs by broth microdilution method; format: functional; conditions: Candida tropicalis, 156, 24 h; in short: as §1
[12] = test system: Mycobacterium tuberculosis; experiment: Antimycobacterial activity against Mycobacterium tuberculosis H37Rv CNCTC My 331/88 after 14 days by microdilution method; format: functional; conditions: H37Rv CNCTC My 331/88, 336 h; in short: as §3
Trichosporon beigelii [13] = experiment: Antifungal activity against Trichosporon beigelii 1188 after 24 hrs by broth microdilution method; format: functional; conditions: Trichosporon beigelii, 1188, 24 h; in short: as §1
Candida tropicalis [14] = experiment: Antifungal activity against Candida tropicalis 156 after 48 hrs by broth microdilution method; format: functional; conditions: Candida tropicalis, 156, 48 h; in short: as §1
Klebsiella pneumoniae [15] = experiment: Antibacterial activity against ESBL-positive Klebsiella pneumoniae J 14368/08 after 24 to 48 hrs by broth microdilution method; format: functional, organism-based
Mycobacterium kansasii = experiment: Antimycobacterial activity against Mycobacterium kansasii CNCTC My 235/80 after 6 days by microdilution method; format: functional; conditions: CNCTC My 235/80, 144 h
In short: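 Compounds were dissolved in DMSO and diluted in Šula's semisynthetic medium at pH 5.5, at final concentrations of 200 to 3.125 μg/mL in twofold steps; DMSO stayed ≤1% v/v. The strain was added as a suspension in isotonic saline and incubated at 37 °C. Growth was read visually after 6 days; MIC is the lowest concentration that inhibited growth. Pyrazinamide served as standard.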

[16] = test system: Trichophyton mentagrophytes; experiment: Antifungal activity against Trichophyton mentagrophytes 445 after 120 hrs by broth microdilution method; format: functional; conditions: Trichophyton mentagrophytes, 445, 120 h; in short: as §4
[17] = test system: Staphylococcus epidermidis; experiment: Antibacterial activity against Staphylococcus epidermidis H 6966/08 after 24 to 48 hrs by broth microdilution method; format: functional, organism-based
Aspergillus fumigatus [18] = experiment: Antifungal activity against Aspergillus fumigatus 231 after 24 hrs by broth microdilution method; format: functional; conditions: Aspergillus fumigatus, 231, 24 h; in short: as §1
Nakaseomyces glabratus [19] = experiment: Antifungal activity against Candida glabrata 20/I after 24 hrs by broth microdilution method; format: functional; in short: as §1
Nakaseomyces glabratus [20] = experiment: Antifungal activity against Candida glabrata 20/I after 48 hrs by broth microdilution method; format: functional; in short: as §1
Enterobacter sp. = experiment: Antibacterial activity against Enterobacter sp. J 14365/ 08 after 24 to 48 hrs by broth microdilution method; format: functional, organism-based
Trichosporon beigelii [21] = experiment: Antifungal activity against Trichosporon beigelii 1188 after 48 hrs by broth microdilution method; format: functional; conditions: Trichosporon beigelii, 1188, 48 h; in short: as §1
Klebsiella pneumoniae [22] = experiment: Antibacterial activity against Klebsiella pneumoniae D11750/08 after 24 to 48 hrs by broth microdilution method; format: functional, organism-based
Aspergillus fumigatus [23] = experiment: Antifungal activity against Aspergillus fumigatus 231 after 48 hrs by broth microdilution method; format: functional; conditions: Aspergillus fumigatus, 231, 48 h; in short: as §1
Lichtheimia corymbifera [24] = experiment: Antifungal activity against Absidia corymbifera 272 after 48 hrs by broth microdilution method; format: functional; conditions: Lichtheimia corymbifera, 272, 48 h; in short: as §1

SMILES	Activity (Staphylococcus aureus [1])	MIC (Pichia kudriavzevii [2])	Activity (Pseudomonas aeruginosa)	MIC (Mycobacterium avium [3])	MIC (Candida albicans [4])	Activity (Escherichia coli)	Activity (Staphylococcus aureus [5])	MIC (Lichtheimia corymbifera [6])	MIC (Mycobacterium avium [7])	MIC [8]	MIC (Pichia kudriavzevii [9])	MIC (Candida albicans [10])	MIC (Candida tropicalis [11])	MIC [12]	MIC (Trichosporon beigelii [13])	MIC (Candida tropicalis [14])	Activity (Klebsiella pneumoniae [15])	MIC (Mycobacterium kansasii)	MIC [16]	Activity [17]	also measured
CCCCCNc1nc(C(N)=O)cnc1C#N	inactive	250 µM (≈ 58.3 µg/mL)	inactive	> 200 µg/mL	> 250 µM	inactive	inactive	125 µM (≈ 29.2 µg/mL)	> 200 µg/mL	> 250 µM	62.5 µM (≈ 14.6 µg/mL)	250 µM (≈ 58.3 µg/mL)	> 250 µM	> 200 µg/mL	> 250 µM	> 250 µM	inactive	> 200 µg/mL	> 250 µM	inactive	MIC (Aspergillus fumigatus [18]): 250 µM (≈ 58.3 µg/mL); MIC (Nakaseomyces glabratus [19]): 250 µM (≈ 58.3 µg/mL); MIC (Nakaseomyces glabratus [20]): > 250 µM; Activity (Enterobacter sp.): inactive; MIC (Trichosporon beigelii [21]): > 250 µM; Activity (Klebsiella pneumoniae [22]): inactive; MIC (Aspergillus fumigatus [23]): > 250 µM; MIC (Lichtheimia corymbifera [24]): > 250 µM
N#Cc1ncc(C(N)=O)nc1Cl	inactive	> 500 µM	inactive	25 µg/mL (≈ 137 µM)	125 µM (≈ 22.8 µg/mL)	inactive	inactive	250 µM (≈ 45.6 µg/mL)	25 µg/mL (≈ 137 µM)	62.5 µM (≈ 11.4 µg/mL)	> 500 µM	125 µM (≈ 22.8 µg/mL)	> 500 µM	25 µg/mL (≈ 137 µM)	> 500 µM	> 500 µM	inactive	25 µg/mL (≈ 137 µM)	62.5 µM (≈ 11.4 µg/mL)	inactive	MIC (Aspergillus fumigatus [18]): > 500 µM; MIC (Nakaseomyces glabratus [19]): > 500 µM; MIC (Nakaseomyces glabratus [20]): > 500 µM; Activity (Enterobacter sp.): inactive; MIC (Trichosporon beigelii [21]): > 500 µM; Activity (Klebsiella pneumoniae [22]): inactive; MIC (Aspergillus fumigatus [23]): > 500 µM; MIC (Lichtheimia corymbifera [24]): 250 µM (≈ 45.6 µg/mL)

Source: ChEMBL document CHEMBL1671800, “Synthesis and antimycobacterial properties of N-substituted 6-amino-5-cyanopyrazine-2-carboxamides” (2011)
